Compound activity: PubChem BioAssay, several laboratories
HCT116 bCat-KO: primary screen for growth suppressors in beta-catenin knockout HCT116 cells (colon tumor, human); HCT116 beta-catenin knockout viability, CellTiter-Glo, 60 h; hits give low values; viability, % at 10 µM; 140,000 tested, 1.5% active;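 active means viability at or under a set limit, the compound median less 4 SD, cut at about 6% in these data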;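 further: 0% = Hyamine 1622 control at 20 µM and 100% = untreated cell control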
Cav32 inh: Cav3.2 calcium influx blockers – cell-based, Fluo-4 calcium fluorescence, FDSS, MLSMR library, primary screen | Cav3.2-expressing cells; hits give low values | B-score at 10 µM | 100,000 tested, 4% active | AID 449739, 2010;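 active means single-dose well whose peak fluorescence ratio is a statistical outlier from its plate by either plate-standardised score or position-corrected B-score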
Fibroblast inh: antiproliferative effect on LL 47 fibroblasts – human, LL 47 cells, CellTiter-Glo luminescence, primary screen; viability, % at 10 µM; LL 47 human lung fibroblast viability, ATP luminescence; hits give low values; 85,000 tested, 1.1% active;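 active means viability at or below 50% in the single dose screen; inactive means viability above 50%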;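 further: compound exposure lasted 72 h before the ATP readout; 100% = median luminescence of untreated cell-only wells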
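Test system: LL 47 human lung fibroblasts / Quantity: 1,150 cells in each well / Medium: IMEM growth medium with 15% fetal bovine serum / Incubation: 72 h compound exposure at 37 °C after overnight plating / Detection: CellTiter-Glo luminescence measuring cellular ATP / Read-out: % viability versus median cells-only luminescence / Benchmarks: cell-only wells, no compound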
H69AR growth 86K: proliferation blockers of H69AR lung cancer cells, primary screen, cell-based, human, 86K library. H69AR lung tumor viability, ATP luminescence, 72 h; hits give low values. viability, % at 10 µM. 85,000 tested, 6% active. AID 598, 2007;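 active means viability at or below 40%; inactive means viability above 40%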;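 further: multidrug resistant small cell line overexpressing MRP-1 efflux transporter; 100% = mean luminescence of untreated control wells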
HCT116 PTEN-null: growth suppression of PTEN-null HCT116, primary screen, cell-based, CellTiter-Glo; viability, % at 10 µM; HCT116 PTEN-null viability, 60 h; hits give low values; AID 827, 2007; 140,000 tested, 1.2% active;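 active means viability at or below a set limit, 4 SD under the median of all tested compounds, cut at about 3.7% in these data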;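 further: PTEN knockout HCT116 line with beta catenin targeted HCT116 as companion control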
HUVEC inhibit: inhibitors of HUVEC proliferation, primary screen, cell-based, 384-well. viability, % at 10 µM (by protocol). AID 648, 2007. CellTiter-Glo luminescence, 72 h; hits give low values. 86,000 tested, 1.1% active;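 active means viability at or below 30%; inactive means viability above 30%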;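 further: 100% = median luminescence of DMSO-only cell control wells on each plate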
An asterisk follows results filed as active; / = no result given. A selection: hits, their analogues and other compounds. The true share with any hit is near 7.1%.

SMILES	HCT116 bCat-KO	Cav32 inh	Fibroblast inh	H69AR growth 86K	HCT116 PTEN-null	HUVEC inhibit
O=C(N/C(=C/c1cccnc1)C(=O)N1CCOCC1)c1ccccc1Br	93.0	/	/	/	95.1	/
Cc1cc(=O)[nH]c(N/N=C/c2ccc(OC(=O)c3ccco3)cc2)n1	98.1	/	/	/	91.8	/
CCCCCCCCC/C(=N\O)c1ccccn1	3.4*	-4.12	36.1*	79.8	7.0	5.4*
CC1(C)Cc2c(C#N)c(SCCOc3ccccc3)nc(N3CCOCC3)c2CO1	64.1	-3.46	85.2	31.6*	61.8	61.1
CC1(C)Cc2c(sc3c4nnnn4c4nnnn4c23)CO1	8.2	0.798	92.9	2.5*	14.3	54.3
O=C(CCCc1nc2ccccc2s1)NC(c1ccccc1)c1ccccc1	89.5	/	/	/	84.9	/
CCOc1cc(S(=O)(=O)Nc2ccc(CC)cc2)ccc1Cl	88.6	-2.91	108.4	79.0	93.5	57.5
N#CCSc1nc2ccccc2c(=O)n1CCC(=O)NCCc1ccccc1	95.4	0.285	99.6	96.2	103.4	89.7
Cc1nn(Cc2ccccc2)c2sc(C(=O)N3CCN(Cc4ccc5c(c4)OCO5)CC3)cc12	88.8	-4.3*	97.0	59.1	80.3	81.7
CCOc1ccc2nc(NC(=O)CSC3=NCCS3)sc2c1	83.6	-1.24	92.1	1.1*	80.9	58.9
CCCC1S/C(=N/N=C/c2ccc(OC)cc2)N(Cc2ccccc2)C1=O (centres undefined)	85.1	-3.59*	99.3	97.6	83.4	107.3
CN1CCN(CCCNc2nc3ccccc3c3nc(-c4ccccc4)nn23)CC1	/	/	66.9	27.9*	/	69.5
COCCN(Cc1cc2ccc(C)cc2n2nnnc12)Cc1nnnn1C(C)(C)C	98.1	0.924	95.4	54.6	94.8	100.5
CCCCC1(C)Nc2ccccc2-c2nc3ccccc3n21 (centres undefined)	75.0	-4.9*	98.0	102.2	85.6	91.4
COc1ccc(N/C(N)=N/c2nc(CSc3ccc(Cl)cc3)cc(=O)[nH]2)cc1	78.1	-0.00528	93.8	16.3*	74.6	53.9
CCCc1nn(CCc2ccccn2)c(N)c1CC	97.9	0.663	93.5	86.7	94.6	111.0
CCc1nc(N2CCOCC2)c(C#N)c2c1CCCC2	93.3	-4.46*	91.5	87.7	88.6	96.0
CC(NC(=O)CCCN1C(=O)c2ccccc2C1=O)c1ccc2c(c1)CCCC2 (centres undefined)	97.2	-4.2*	/	/	101.8	/
O=C(NC(=S)Nn1cnc2c(cnn2-c2ccccc2)c1=O)c1ccccc1	92.6	/	/	/	88.8	/
CCOc1ccc(C(=O)Nc2cc(S(=O)(=O)Nc3ccccc3Cl)ccc2N2CCOCC2)cc1	80.1	/	/	/	84.3	/
Cc1nn(C(C)(C)C)c(N)c1-c1ccccc1	103.6	/	/	/	94.4	/
O=C(Nc1nc2ccccc2s1)C1CC(=O)N(c2ccccc2)C1 (centres undefined)	76.8	-5.13*	98.3	43.4	76.8	87.5
CN(CCOc1ccc(-c2ccn(S(=O)(=O)c3ccc(Cl)cc3)n2)cc1)c1ccccn1	17.8	-4.67*	/	/	29.7	/
Cc1cccc(C)c1NC(=O)CSCC(=O)O	90.9	0.995	97.3	104.0	99.5	106.0
COc1ccc2c(c1)c(=O)oc1cc3oc(C)c(C)c3cc12	80.0	/	92.9	82.4	78.1	95.1
SMILES	HCT116 bCat-KO	Cav32 inh	Fibroblast inh	H69AR growth 86K	HCT116 PTEN-null	HUVEC inhibit
COc1ccc(S(=O)(=O)/N=C2/C=CC(=O)C(C)=C2C)cc1	98.2	-0.246	/	/	100.6	/
CN(C#N)c1nc(Cl)nc(Nc2cccc(Cl)c2)n1	97.1	/	/	/	97.3	/
O=C1CC(/C=C/c2ccccc2)(C(=O)NC2CCCC2)N1c1ccc(S(=O)(=O)N2CCCC2)cc1 (centres undefined)	83.7	/	/	/	73.1	/
Cc1ccc(/C(O)=C2\C(=O)C(=O)N(c3cc(C)on3)C2c2cccc(Cl)c2)cc1 (centres undefined)	98.7	-3.1*	96.7	102.2	95.6	83.5
Cc1ccc(NC(=O)c2cncc(Br)c2)cc1S(=O)(=O)N(C)C	102.6	/	/	/	94.3	/
O=C(NCC1CC1)c1cc(-c2ccccc2)nn1CC1CC(c2cccnc2)=NO1 (centres undefined)	/	0.819	/	/	/	/
